For series [1], the system named is Radical scavenging activity. In words: Antioxidant activity assessed as DPPH radical scavenging activity. The series is classed as functional. In a few lines: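 Compounds were tested in MeOH at 5, 10, 20, 50 and 100 µM with DPPH at 0.1 mM final. Absorbance at 517 nm was read after 30 min. Percent radical inhibition was plotted to give the IC50, the concentration scavenging 50% of DPPH. Trolox was the positive control.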

The next series concerns Bacillus spizizenii. In words: Antimicrobial activity against Bacillus subtilis subsp. spizizenii DMS 347 after 48 hrs by serial dilution method. Type of series: functional. In short, it runs like this: (§1)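 Bacteria grown as liquid cultures in nutrient broth at 37 °C. […] Growth was scored after 48 h of incubation.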
The next series has as its system Micrococcus luteus. Briefly: Antimicrobial activity against Micrococcus luteus DMS 348 after 48 hrs by serial dilution method. Type of series: functional. In short, it runs like this:
as §1

A further series concerns Saccharomyces cerevisiae. In words: Antimicrobial activity against Saccharomyces cerevisiae DMS 70449 after 48 hrs by serial dilution method. Type of series: functional.
In another series the test system is Escherichia coli. Briefly: Antimicrobial activity against Escherichia coli DSM 498 after 48 hrs by serial dilution method. Type of series: functional, organism-based. In short, it runs like this: as §1
Another series has as its system Artemia salina. In words: Toxicity against Artemia salina after 24 hrs. Type of series: organism-based. Conditions: in vivo. In short, it runs like this: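 Freshly hatched Artemia salina larvae (10 per test) in 5 mL artificial seawater; compounds dissolved in DMSO, tested at final 100, 10 and 1 ppm, in triplicate. Surviving shrimps counted after 24 h; LD50 with 95% confidence intervals by Finney probit analysis, reported in ppm.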

Series [2] has as its target Acetylcholinesterase (Homo sapiens) (UniProt P22303).

Values after ≈ are worked out from the molar mass of the structure shown. Active and inactive are the calls of the source. The rule behind the calls is not given here.

Chain of Acetylcholinesterase (Homo sapiens) (P22303 whole entry): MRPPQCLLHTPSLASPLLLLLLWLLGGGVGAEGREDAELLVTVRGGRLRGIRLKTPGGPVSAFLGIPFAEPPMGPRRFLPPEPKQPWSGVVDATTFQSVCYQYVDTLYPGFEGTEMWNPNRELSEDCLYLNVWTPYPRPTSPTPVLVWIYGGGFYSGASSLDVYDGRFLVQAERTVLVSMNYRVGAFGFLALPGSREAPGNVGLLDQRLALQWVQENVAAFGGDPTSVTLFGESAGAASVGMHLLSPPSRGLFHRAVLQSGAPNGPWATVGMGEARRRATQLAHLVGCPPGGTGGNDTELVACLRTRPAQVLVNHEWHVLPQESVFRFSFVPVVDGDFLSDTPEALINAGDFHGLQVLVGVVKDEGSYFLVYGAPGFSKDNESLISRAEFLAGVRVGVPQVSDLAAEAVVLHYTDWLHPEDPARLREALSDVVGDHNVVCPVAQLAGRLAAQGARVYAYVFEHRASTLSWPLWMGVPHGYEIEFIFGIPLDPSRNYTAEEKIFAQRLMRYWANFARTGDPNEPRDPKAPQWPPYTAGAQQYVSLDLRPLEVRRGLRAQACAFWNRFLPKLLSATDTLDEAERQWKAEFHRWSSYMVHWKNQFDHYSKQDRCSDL

Consider `CC1=CCC[C@H]2[C@](C)(Cc3cc(O)cc(Sc4cccc(C(=O)O)c4)c3O)[C@@H](C)CC[C@]12C`, for which, in series [1] (read-out: IC50), the 50% inhibitory concentration (IC50) (as a rule, the point on the concentration scale where inhibition reaches its midpoint) amounted to 31.8 µM. Further, the MIC with Bacillus spizizenii (DMS 347, 48 h) was found to be 10 µg/mL (≈ 21.4 µM); against Micrococcus luteus (DMS 348, 48 h) it was 10 µg/mL (≈ 21.4 µM); in series [2], 1 µg. In the series with Saccharomyces cerevisiae, the MIC result was “inactive”. For the same compound, the outcome in the series with Escherichia coli was inactive. For the same compound, the LC50 (usually the concentration that kills 50% of the test population) in the series on Artemia salina is 14.73 ppm.
On to `Cc1c(C)c2c(c(C)c1O)CCC(C)(C(=O)O)O2` (stereo unspecified) [TROLOX], for which the IC50 in series [1] (read-out: IC50) worked out at 25.8 µM.
Consider `CC1=CCC[C@H]2[C@](C)(CC3=CC(O)C(S[C@H]4CC[C@@]5(C)C(=CC[C@H]6[C@@H]7CC[C@H]([C@H](C)CCCC(C)C)[C@@]7(C)CC[C@@H]65)C4)=CC3O)[C@@H](C)CC[C@]12C` (stereo partly specified), for which the IC50 in series [1] (read-out: IC50) is 71.4 µM. Besides, the 50% lethal concentration (LC50) entry with Artemia salina was “Not Active”.
In the case of GENTAMICIN, the MIC with Bacillus spizizenii turned out to be 1 µg/mL; in the series on Micrococcus luteus, 10 µg/mL.
As for `CC1=CCC[C@H]2[C@](C)(Cc3cc(O)c(Sc4nc5ccccc5s4)cc3O)[C@@H](C)CC[C@]12C`, the IC50 in series [1] (read-out: IC50) came to 31.2 µM. Also, the MIC result in the series with Bacillus spizizenii, in the series on Micrococcus luteus and with Saccharomyces cerevisiae was “inactive” in each case. Further, in the series with Escherichia coli, the result was inactive. In addition, in the series on Artemia salina, the LC50 result is recorded as “Not Active”. In addition, the MIC in series [2] is over 10 µg.
As for `CC1=CCC[C@H]2[C@](C)(CC3=CC(=O)C=CC3=O)[C@@H](C)CC[C@]12C` [AVARONE], the 50% inhibitory concentration (IC50) in series [1] (read-out: IC50) was 32.1 µM. Moreover, the MIC against Bacillus spizizenii (DMS 347, 48 h) stood at 10 µg/mL (≈ 32 µM); against Micrococcus luteus (DMS 348, 48 h), 1 µg/mL (≈ 3.2 µM); in series [2], 1 µg. Besides, the MIC result in the series on Saccharomyces cerevisiae was “inactive”. Further, the result in the series with Escherichia coli was inactive. In addition, the LC50 with Artemia salina was 0.14 ppm.
For the compound `CC1=CCC[C@H]2[C@](C)(Cc3cc(O)ccc3O)[C@@H](C)CC[C@]12C` [AVAROL], the 50% inhibitory concentration (IC50) in series [1] (read-out: IC50) came out at 18 µM. Besides, the MIC in the series on Bacillus spizizenii (DMS 347, 48 h) turned out to be 25 µg/mL (≈ 79.5 µM); with Micrococcus luteus (DMS 348, 48 h), 10 µg/mL (≈ 31.8 µM); in series [2], 10 µg. Besides, in the series on Saccharomyces cerevisiae, the MIC entry was “inactive”. The outcome in the series with Escherichia coli was inactive. In the series with Artemia salina, this compound yielded an LC50 of 0.18 ppm.
Consider `CC1=CCC[C@H]2[C@](C)(CC3=CC(O)C(S[C@H]4CC[C@@]5(C)C(=CC[C@H]6[C@@H]7CC[C@H]([C@H](C)CCCC(C)C)[C@@]7(C)CC[C@@H]65)C4)=C(S[C@H]4CC[C@@]5(C)C(=CC[C@H]6[C@@H]7CC[C@H]([C@H](C)CCCC(C)C)[C@@]7(C)CC[C@@H]65)C4)C3O)[C@@H](C)CC[C@]12C` (stereo partly specified), for which, in series [1] (read-out: IC50), the half-inhibitory concentration (IC50) was found to be 41.5 µM. Also, the MIC result in the series on Bacillus spizizenii, in the series with Micrococcus luteus and with Saccharomyces cerevisiae was “inactive” throughout. Also, in the series with Escherichia coli, the result was inactive. Further, the 50% lethal concentration (LC50) entry with Artemia salina is reported as “Not Active”. This compound registered an MIC in series [2] of over 10 µg.
Regarding `CC1=CCC[C@H]2[C@](C)(Cc3cc(O)cc(SC(C)C(=O)O)c3O)[C@@H](C)CC[C@]12C` (stereo partly specified), the IC50 in series [1] (read-out: IC50) was found to be 34.6 µM. Moreover, the MIC in the series with Bacillus spizizenii (DMS 347, 48 h) was found to be 10 µg/mL (≈ 23.9 µM); in series [2], 1 µg. The MIC result with Micrococcus luteus and in the series on Saccharomyces cerevisiae was “inactive” in each case. Further, in the series on Escherichia coli, the outcome was inactive. In addition, the LC50 in the series on Artemia salina is 27.25 ppm.
For the compound `CC1=CCC[C@H]2[C@](C)(Cc3cc(O)cc(Sc4nc5ccccc5s4)c3O)[C@@H](C)CC[C@]12C`, in series [1] (read-out: IC50), the IC50 came out at 29.5 µM. Moreover, the MIC entry in the series on Bacillus spizizenii was “inactive”. Besides, the MIC in the series on Micrococcus luteus (DMS 348, 48 h) turned out to be 0.01 µg/mL (≈ 0.0208 µM); against Saccharomyces cerevisiae (DMS 70449, 48 h) it was 100 µg/mL (≈ 208 µM); in series [2], 10 µg. Moreover, in the series with Escherichia coli, the outcome was inactive. Besides, the median lethal concentration (LC50) result with Artemia salina is “Not Active”.
On to `CC1=CCC[C@H]2[C@](C)(Cc3cc(O)c(SC(C)C(=O)O)cc3O)[C@@H](C)CC[C@]12C` (stereo partly specified), for which the 50% inhibitory concentration (IC50) in series [1] (read-out: IC50) worked out at 35.3 µM. Besides, the MIC amounted to 10 µg/mL (≈ 23.9 µM) against Bacillus spizizenii (DMS 347, 48 h) and 1 µg in series [2]. In addition, the MIC result in the series on Micrococcus luteus and in the series on Saccharomyces cerevisiae was “inactive” throughout. The result in the series with Escherichia coli was inactive. In addition, the median lethal concentration (LC50) in the series on Artemia salina is given as over 50 ppm.
Consider `CC1=CCC[C@H]2[C@](C)(CC3=CC(=O)C(S[C@H]4CC[C@@]5(C)C(=CC[C@H]6[C@@H]7CC[C@H]([C@H](C)CCCC(C)C)[C@@]7(C)CC[C@@H]65)C4)=CC3=O)[C@@H](C)CC[C@]12C`, for which the IC50 result in series [1] was “Not Active”. Moreover, the MIC result with Bacillus spizizenii, in the series on Micrococcus luteus and in the series on Saccharomyces cerevisiae was “inactive” each time. Also, in the series on Escherichia coli, the outcome was inactive. Further, the LC50 entry in the series with Artemia salina is “Not Active”. In series [2], the MIC was over 10 µg.
On to NYSTATIN, for which the MIC in the series on Saccharomyces cerevisiae was determined as 100 µg/mL.
As to `CC1=CCC[C@H]2[C@](C)(Cc3cc(O)cc(Sc4ccccc4CO)c3O)[C@@H](C)CC[C@]12C`, in series [1] (read-out: IC50), the 50% inhibitory concentration (IC50) came to 25.3 µM. In addition, the MIC entry in the series with Bacillus spizizenii, in the series on Micrococcus luteus and with Saccharomyces cerevisiae was “inactive” throughout. Also, the result with Escherichia coli was inactive. The 50% lethal concentration (LC50) in the series with Artemia salina was over 50 ppm. The compound also returned an MIC in series [2] of 10 µg.
